The M2OR odorant receptor database

How the values were obtained:
Conditions in all cases: stereoisomer not certain
UniProt Q8VGX8 = biological target: T1, UniProt Q8VGX8
T1 sequence (whole entry): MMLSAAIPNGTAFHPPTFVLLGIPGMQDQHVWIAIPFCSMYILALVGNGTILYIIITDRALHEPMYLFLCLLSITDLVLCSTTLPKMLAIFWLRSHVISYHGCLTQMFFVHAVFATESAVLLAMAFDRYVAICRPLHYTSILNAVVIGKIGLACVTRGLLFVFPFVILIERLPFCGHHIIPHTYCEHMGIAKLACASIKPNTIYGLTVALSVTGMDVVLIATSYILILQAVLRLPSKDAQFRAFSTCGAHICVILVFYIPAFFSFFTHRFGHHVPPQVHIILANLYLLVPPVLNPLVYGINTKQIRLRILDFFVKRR
In short: (§1)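 Values were gathered from published papers (main text and supplementary material), with extra details requested from the original authors when needed, and checked for typos and inconsistencies. Each receptor–molecule pair is called responsive (active) if the original authors judged the measured signal statistically different from baseline, and non-responsive (inactive) otherwise. Assay methods varied by source, often transient mammalian cell-line luciferase assays. Recorded details include cell line, G-protein, co-transfected protein and tags.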

UniProt Q8VGY6 = biological target: T2, UniProt Q8VGY6
T2 sequence (whole entry): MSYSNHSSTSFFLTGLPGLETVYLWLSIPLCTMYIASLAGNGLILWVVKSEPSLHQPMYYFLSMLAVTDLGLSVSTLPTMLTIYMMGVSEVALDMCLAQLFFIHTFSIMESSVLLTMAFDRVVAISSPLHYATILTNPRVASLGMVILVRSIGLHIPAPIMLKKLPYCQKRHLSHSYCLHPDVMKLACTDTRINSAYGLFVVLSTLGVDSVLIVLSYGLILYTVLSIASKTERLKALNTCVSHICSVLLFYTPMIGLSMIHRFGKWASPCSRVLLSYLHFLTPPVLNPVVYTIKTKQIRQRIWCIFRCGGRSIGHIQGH
In short: as §1

UniProt Q8VGZ2 = biological target: T3, UniProt Q8VGZ2
T3 sequence (whole entry): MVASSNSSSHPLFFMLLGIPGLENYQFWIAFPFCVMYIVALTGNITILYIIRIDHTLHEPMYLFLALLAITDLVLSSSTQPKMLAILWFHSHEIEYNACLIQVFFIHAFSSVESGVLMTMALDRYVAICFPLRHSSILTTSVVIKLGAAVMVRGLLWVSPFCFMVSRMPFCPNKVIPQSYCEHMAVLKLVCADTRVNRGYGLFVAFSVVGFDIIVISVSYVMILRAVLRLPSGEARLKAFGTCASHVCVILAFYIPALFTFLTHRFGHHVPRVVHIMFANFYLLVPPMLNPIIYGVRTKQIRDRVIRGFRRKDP
In short: as §1

UniProt Q8VGZ7 = biological target: T4, UniProt Q8VGZ7
T4 sequence (whole entry): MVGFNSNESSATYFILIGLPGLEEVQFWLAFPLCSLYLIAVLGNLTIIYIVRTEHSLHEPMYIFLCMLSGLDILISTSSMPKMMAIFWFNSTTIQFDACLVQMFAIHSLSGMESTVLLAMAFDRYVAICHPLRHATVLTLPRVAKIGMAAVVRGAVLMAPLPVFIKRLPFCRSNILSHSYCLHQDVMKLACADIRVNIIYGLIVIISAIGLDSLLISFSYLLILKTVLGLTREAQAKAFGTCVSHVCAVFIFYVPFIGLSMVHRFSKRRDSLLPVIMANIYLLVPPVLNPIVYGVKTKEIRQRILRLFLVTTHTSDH
In short: as §1

UniProt Q8VH10 = biological target: T5, UniProt Q8VH10
T5 sequence (whole entry): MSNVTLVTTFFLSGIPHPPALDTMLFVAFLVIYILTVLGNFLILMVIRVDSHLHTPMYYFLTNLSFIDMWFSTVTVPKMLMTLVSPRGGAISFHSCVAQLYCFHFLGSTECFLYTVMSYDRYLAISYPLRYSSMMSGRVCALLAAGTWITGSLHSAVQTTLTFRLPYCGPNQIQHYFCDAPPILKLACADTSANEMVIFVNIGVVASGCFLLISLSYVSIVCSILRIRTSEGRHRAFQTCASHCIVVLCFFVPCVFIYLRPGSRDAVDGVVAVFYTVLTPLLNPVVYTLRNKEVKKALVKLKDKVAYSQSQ
In short: as §1

UniProt Q8VH16 = biological target: T6, UniProt Q8VH16
T6 sequence (whole entry): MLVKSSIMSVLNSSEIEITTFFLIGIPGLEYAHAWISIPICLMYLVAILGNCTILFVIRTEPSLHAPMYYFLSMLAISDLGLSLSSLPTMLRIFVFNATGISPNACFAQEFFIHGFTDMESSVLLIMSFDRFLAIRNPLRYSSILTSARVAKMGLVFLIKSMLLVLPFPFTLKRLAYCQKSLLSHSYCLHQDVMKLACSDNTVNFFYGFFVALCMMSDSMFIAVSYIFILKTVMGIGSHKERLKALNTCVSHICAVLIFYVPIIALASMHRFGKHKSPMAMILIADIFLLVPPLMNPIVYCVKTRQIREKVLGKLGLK
In short: as §1

UniProt Q8VH20 = biological target: T7, UniProt Q8VH20
T7 sequence (whole entry): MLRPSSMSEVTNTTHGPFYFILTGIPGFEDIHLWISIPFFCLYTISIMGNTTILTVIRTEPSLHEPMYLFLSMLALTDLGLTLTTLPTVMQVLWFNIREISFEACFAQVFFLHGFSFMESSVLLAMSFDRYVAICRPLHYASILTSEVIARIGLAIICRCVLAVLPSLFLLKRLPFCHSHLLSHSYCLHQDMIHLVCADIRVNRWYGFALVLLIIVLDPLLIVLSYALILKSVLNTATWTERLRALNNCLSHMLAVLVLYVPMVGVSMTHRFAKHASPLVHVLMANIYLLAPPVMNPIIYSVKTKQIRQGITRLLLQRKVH
In short: as §1

UniProt Q8VH21 = biological target: T8, UniProt Q8VH21
T8 sequence (whole entry): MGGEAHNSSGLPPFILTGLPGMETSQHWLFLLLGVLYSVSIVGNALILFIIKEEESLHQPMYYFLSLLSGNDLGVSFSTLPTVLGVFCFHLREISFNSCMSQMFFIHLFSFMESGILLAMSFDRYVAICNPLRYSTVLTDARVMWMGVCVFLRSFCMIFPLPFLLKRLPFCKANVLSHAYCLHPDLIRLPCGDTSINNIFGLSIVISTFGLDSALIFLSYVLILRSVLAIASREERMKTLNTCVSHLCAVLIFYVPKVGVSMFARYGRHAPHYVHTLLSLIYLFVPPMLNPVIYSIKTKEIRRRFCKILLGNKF
In short: as §1

UniProt Q8VH18 = biological target: T9, UniProt Q8VH18
T9 sequence (whole entry): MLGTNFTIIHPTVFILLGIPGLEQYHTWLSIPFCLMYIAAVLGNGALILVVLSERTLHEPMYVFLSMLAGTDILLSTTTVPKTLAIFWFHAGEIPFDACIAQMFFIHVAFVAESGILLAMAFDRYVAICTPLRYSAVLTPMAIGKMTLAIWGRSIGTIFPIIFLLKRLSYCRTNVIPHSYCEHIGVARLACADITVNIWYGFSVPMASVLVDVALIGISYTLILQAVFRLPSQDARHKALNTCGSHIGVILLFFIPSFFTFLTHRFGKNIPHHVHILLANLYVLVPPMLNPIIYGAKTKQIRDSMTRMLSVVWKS
In short: as §1

Measured: odorant receptor agonist call

CCCCCC=O
not listed: UniProt Q8VH18
inactive: all other assays above

CCOC(=O)C(C)C
not listed: UniProt Q8VH18
inactive: all other assays above

O=C(c1ccccc1)c1ccccc1
not listed: UniProt Q8VH18
inactive: all other assays above

CC(C)=CCCC(C)CCO (centres undefined)
not listed: UniProt Q8VH18
inactive: all other assays above

CCCCC(C)=O
not listed: UniProt Q8VH18
inactive: all other assays above

CCCCCCCCO
active: UniProt Q8VH18
inactive: all other assays above

CCCCC(=O)CC
not listed: UniProt Q8VH18
inactive: all other assays above

CCCCCCCO
inactive: all assays above

CCCCCC(=O)CC
not listed: UniProt Q8VH18
inactive: all other assays above

CCCCCCCCS
not listed: UniProt Q8VH18
inactive: all other assays above

CCCCCCCC(C)=O
not listed: UniProt Q8VH18
inactive: all other assays above

CCCCCCCCCO
active: UniProt Q8VH18
inactive: all other assays above

CCCCCCOC(C)=O
not listed: UniProt Q8VH18
inactive: all other assays above

O=C1Cc2ccccc2O1
not listed: UniProt Q8VH18
inactive: all other assays above

CCCCCCCCCS
not listed: UniProt Q8VH18
inactive: all other assays above

C=C(C)C1CCC(C)C(=O)C1 (centres undefined)
not listed: UniProt Q8VH18
inactive: all other assays above

CC12CCC(CC1=O)C2(C)C (centres undefined)
not listed: UniProt Q8VH18
inactive: all other assays above

CCCCCOC(=O)CCCCC
not listed: UniProt Q8VH18
inactive: all other assays above

C=CCOC(=O)CCCCCC
not listed: UniProt Q8VH18
inactive: all other assays above

CCCCCCCCC(=O)O
inactive: UniProt Q8VGY6 | UniProt Q8VH10 | UniProt Q8VH16 | UniProt Q8VH21
active: all other assays above

CCCCCCCCCCO
not listed: UniProt Q8VH18
inactive: all other assays above

CCC(=O)O
not listed: UniProt Q8VH18
inactive: all other assays above

CC(=O)OCc1ccccc1
active: UniProt Q8VH10
not listed: UniProt Q8VH18
inactive: all other assays above

CC(=O)Oc1ccccc1
active: UniProt Q8VH10
not listed: UniProt Q8VH18
inactive: all other assays above

CCCCCCCCCC(=O)[O-].[H+]
active: UniProt Q8VGX8 | UniProt Q8VGZ2 | UniProt Q8VH20
inactive: all other assays above

CCCCC(=O)O
active: UniProt Q8VH21
not listed: UniProt Q8VH18
inactive: all other assays above

CC(=O)OCC=C(C)C
not listed: UniProt Q8VH18
inactive: all other assays above

CCCC(=O)C(C)=O
not listed: UniProt Q8VH18
inactive: all other assays above

CCCCCC1=C(C)CCC1=O
not listed: UniProt Q8VH18
inactive: all other assays above

CCCCCCC(C)=O
not listed: UniProt Q8VH18
inactive: all other assays above

CCCCOC=O
not listed: UniProt Q8VH18
inactive: all other assays above

O=C1CCOc2ccccc21
not listed: UniProt Q8VH18
inactive: all other assays above

CCC(=O)C(=O)CC
not listed: UniProt Q8VH18
inactive: all other assays above

CCCCCCO
inactive: all assays above

CCCCCCC(=O)[O-].[H+]
active: UniProt Q8VGX8 | UniProt Q8VGZ2 | UniProt Q8VH18 | UniProt Q8VH20
inactive: UniProt Q8VGY6 | UniProt Q8VGZ7 | UniProt Q8VH10

CCCC(C)=O
not listed: UniProt Q8VH16 | UniProt Q8VH21
inactive: all other assays above

CC=C(C)C=O
active: UniProt Q8VH21
inactive: UniProt Q8VGZ2 | UniProt Q8VGZ7 | UniProt Q8VH16 | UniProt Q8VH20

O=C(O)CCCCBr
inactive: UniProt Q8VGX8 | UniProt Q8VH18

Cc1ccccc1OC(=O)C(C)C
inactive: UniProt Q8VGZ2 | UniProt Q8VGZ7 | UniProt Q8VH16 | UniProt Q8VH20 | UniProt Q8VH21

CCOC(=O)C(C)CC (centres undefined)
inactive: UniProt Q8VGZ2 | UniProt Q8VGZ7 | UniProt Q8VH16 | UniProt Q8VH20 | UniProt Q8VH21

O=C([O-])CCCCCCC(=O)[O-].[H+].[H+]
not listed: UniProt Q8VGY6 | UniProt Q8VH10
inactive: all other assays above

O=c1ccc2ccccc2o1
not listed: UniProt Q8VH16 | UniProt Q8VH21 | UniProt Q8VH18
inactive: all other assays above

O=C(O)CCCCCC(=O)O
inactive: UniProt Q8VGX8 | UniProt Q8VH18
